SR-BI uptake up: activators of SR-BI mediated DiI-HDL uptake, primary screen, ldlA[mSR-BI] CHO cells, DiI fluorescence; 3 h; 100 = double the neutral-control signal; activation, % at 12.5 µM; 0.096% of 320,000 active; AID 504775, 2011;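 active = mean replicate activation of at least 60% and every replicate at or above 60%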;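 also: 0% = median plate neutral-control signal and 100% = twice that signal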
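Assay system: LDL receptor-deficient CHO ldlA cells overexpressing murine SR-BI / Medium: BSA-supplemented, HEPES-buffered Ham's F12, pH 7.4 / Probe or stimulus: DiI-labelled HDL at 10 µg/mL final / Timing: compound with DiI-HDL co-incubation, 3 h at 37 °C / Technique: bottom-read cell fluorescence after medium removal, ex 550/em 595 nm / Measure: HDL uptake via cellular fluorescence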
PKA-R2B activ: activators of PKA-R2B holoenzyme, primary screen, biochemical, fluorescence polarization, Cy5-IP20, human; PKA-R2B holoenzyme dissociation; R2B truncated from residue 108, S112A mutant; 0% DMSO only, 100% 113 µM cGMP; AID 504700, 2011; 0.079% of 340,000 active; activation, % at 11.4 µM; cAMP-dependent protein kinase catalytic subunit beta (Homo sapiens) + cAMP-dependent …;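 active = activation above a cutoff set at the mean over all compounds plus 3 SD, cut at about 18% in these data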;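 also: higher means more holoenzyme dissociation and a rise in polarization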
SR-BI DiI inh: inhibitors of SR-BI mediated HDL lipid uptake, primary screen, ldlA[mSR-BI] cells, fluorescence, single point | Scavenger receptor class B member 1 (Mus musculus), Q61009 | 0.96% of 320,000 active | inhibition, % at 12.5 µM | ldlA[mSR-BI] CHO cells, DiI-HDL uptake fluorescence, 3 h;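 active = mean replicate inhibition of at least 70% and a set share of replicates each scoring 70 or more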;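 also: 0% = median of neutral control wells and 100% = median of positive control wells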
PKA-R1A act: activators of PKA-R1A holoenzyme, primary screen, biochemical, fluorescence polarization, Cy5-IP20, bovine R1A, mouse PKAc. 0.083% of 340,000 active. cAMP-dependent protein kinase type I-alpha regulatory subunit (Bos taurus) + …. PKA-R1A dissociation; scaled: DMSO 0%, 113 µM cGMP 100%. activation, % at 11.4 µM;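 active = percent activation above the mean of all tested compounds plus 3 SD, cut at about 19% in these data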;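 also: higher means more PKAc released from R1A so a rise in polarization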
dFosB activator: activators of delta FosB homodimer, primary screen, biochemical, fluorescence polarization, TAMRA-CDK5 oligo, single point; Protein FosB (Mus musculus), P13346; purified delta FosB; percent of positive-control signal above neutral wells; activation, % at 25 µM; 0.99% of 340,000 active; AID 493131, 2011;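 active = mean activation above about 17%, with every replicate also reaching it, limit read from the data, passing the limit was not always enough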
Target sequence (P13346 whole entry, looked up): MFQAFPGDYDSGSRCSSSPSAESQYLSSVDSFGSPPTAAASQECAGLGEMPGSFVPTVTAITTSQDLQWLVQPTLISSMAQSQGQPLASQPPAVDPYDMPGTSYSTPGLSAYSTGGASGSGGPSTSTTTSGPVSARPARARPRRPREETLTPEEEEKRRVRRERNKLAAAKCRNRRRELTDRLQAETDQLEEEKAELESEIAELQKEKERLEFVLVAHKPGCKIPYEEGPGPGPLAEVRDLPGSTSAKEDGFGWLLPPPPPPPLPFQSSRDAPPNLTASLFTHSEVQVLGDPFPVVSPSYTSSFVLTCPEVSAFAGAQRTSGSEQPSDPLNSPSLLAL
CDK5 inh: inhibitors of human CDK5/p35 kinase, primary screen, biochemical, single concentration. Recombinant CDK5/p35, ADP-Glo luminescence, 60 min. inhibition, % at 10 µM. 0.01% of 330,000 active. AID 488839, 2010;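 active = highest replicate inhibition of at least 50% and at least 75% of replicates reaching 50%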;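 also: plate controls were DMSO neutral control for no effect and GW8510 at 10 µM for full effect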
* marks the source's active call; other numbers are inactive results; . = no result shown. In the library only some 2.1% were active in any assay of this set; here they are far more common.

SMILES	SR-BI uptake up	PKA-R2B activ	SR-BI DiI inh	PKA-R1A act	dFosB activator	CDK5 inh
Cc1cc(NC(=O)C2CCCCC2)n(-c2nc3ccccc3[nH]2)n1	-58	-8	58	-10	-15	1
COc1ccc(OC)c(Nc2nc(NCCO)c3ccccc3n2)c1	-17	4	17	2	31*	0
CCCOc1ccc(C(=O)Nc2ccc3c(c2)OCO3)cc1	1	2	-1	13	2	0
CC(=O)N1CCc2c(sc(NC(=O)c3ccc([N+](=O)[O-])o3)c2C#N)C1	-5	18	5	13	-10	1
COCCCN(C(C)=O)c1nc(-c2ccc(OC)cc2)cs1	-78	4	78*	-5	-8	-3
CCCc1nnc(NC(=O)CCN2C(=O)c3ccccc3C2=O)s1	25	2	-25	-9	19*	1
Cc1cc(NC(=O)c2ccccc2F)n(-c2nc3ccccc3[nH]2)n1	-76	12	76*	-1	-9	-1
Cc1cccc2c(=O)n(C(=O)c3ccccc3)c(N)nc12	.	1	.	12	.	.
COc1ccc(-c2cnc3c(-c4ccc(F)cc4)cnn3c2N)cc1	-95	11	95*	-3	-11	-1
COc1ccc(N2CCN(CCNC(=O)Nc3ccc([N+](=O)[O-])cc3OC)CC2)cc1	-76	-4	76*	6	-13	-2
COCCN=c1scc(-c2cc(OC)c(OC)c(OC)c2)n1/N=C/c1c(C)[nH]c2ccccc12	-92	-13	92*	-8	-9	-1
O=C(Nc1ccc([N+](=O)[O-])cc1)Nc1ccc2c(c1)OCCO2	-47	12	47	2	3	-1
Cc1ccc(S(=O)(=O)Nc2ccc3c(c2)C(=O)N([C@H](C)CO)C[C@H](C)[C@@H](CN(C)Cc2ccc(-c4ccccc4)cc2)O3)cc1	76*	-4	-76	0	2	1
C[C@@H]1CN([C@H](C)CO)C(=O)CCCn2cc(nn2)CO[C@H]1CN(C)S(=O)(=O)c1ccc(C#N)cc1	.	-3	.	13	.	.
Cc1cccc(NC(=O)c2cc(-c3cc(C)c(C)cc3O)n[nH]2)c1	14	-4	-14	-2	-5	-1
Cn1nnnc1Sc1ncnc2scc(-c3ccsc3)c12	8	4	-8	5	-5	0
COc1ccccc1CCNC(=O)C1CCN(c2nnc(C)c3c(C)n(-c4ccc(C)cc4)nc23)CC1	-80	8	80*	4	1	2
CCC(C)Sc1ccc([C@H]2N[C@@](CC(C)C)(C(=O)OC)[C@H]3C(=O)N(C)C(=O)[C@@H]23)cc1 (stereo partly drawn)	-79	2	79*	2	-8	3
COc1cc(-c2cc(C(=O)Nc3ccc(C)c(S(=O)(=O)N4CCOCC4)c3)c3ccccc3n2)cc(OC)c1OC	-37	-6	37	-13	33*	1
COc1ccc(C(=O)NC2CCc3ccccc32)cc1OC1CCN(C(C)C)CC1 (stereo not drawn)	-22	-7	22	-4	-6	2
CCCC(C)C(=O)Nc1nc(C)c(-c2csc(Nc3ccccc3OC)n2)s1 (stereo not drawn)	-84	-16	84*	12	-16	0
CCN(C(=O)COC(=O)/C=C/c1c(C)nn(-c2ccccc2)c1C)c1c(N)n(Cc2ccccc2)c(=O)[nH]c1=O	-26	-6	26	1	-4	0
